Test results as given in ChEMBL document CHEMBL4251648, “Synthesis and bioevaluation and doking study of 1H-pyrrolo[2,3-b]pyridine derivatives bearing aromatic hydrazone moiety as c-Met inhibitors” (Eur J Med Chem, 2018).

Columns and labels:
Type in all cases: functional, cell-based
PC-3 = test: Antiproliferative activity against human PC3 cells after 72 hrs by MTT assay
Summary of the method: (§1)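 Cells grown in MEM with 10% FBS. About 4×10³ cells per well, pre-incubated 24 h at 37°C in 5% CO₂. Compound added at final concentrations, then 72 h. MTT added at 5 µg/mL final for 4 h at 37°C. Tested three times; IC50 taken as the average of […] determinations.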

HepG2 = test: Antiproliferative activity against human HepG2 cells after 72 hrs by MTT assay
Summary of the method: as §1, with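 “37°C. Formazan dissolved in DMSO and read at 492 nm against 630 nm reference.” for “37°C.”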

A549 = test: Antiproliferative activity against human A549 cells after 72 hrs by MTT assay; summary of the method: as §1
MCF7 = test: Antiproliferative activity against human MCF7 cells after 72 hrs by MTT assay; summary of the method: as §1
[1] = Homo sapiens, PC-3, 72 h, read-out: IC50
[2] = Homo sapiens, HepG2, 72 h, read-out: IC50
[3] = Homo sapiens, A549, 72 h, read-out: IC50
[4] = Homo sapiens, MCF7, 72 h, read-out: IC50

Compound	IC50 (PC-3; [1]) [µM]	IC50 (HepG2; [2]) [µM]	IC50 (A549; [3]) [nM]	IC50 (MCF7; [4]) [µM]	IC50 (MCF7; mcf7)	IC50 (PC-3; pc-3)	IC50 (A549; a549)	IC50 (HepG2; hepg2)
CN1CCN(CCCn2cccc2/C=N/NC(=O)Nc2ccc(Oc3ccnc4[nH]ccc34)cc2)CC1	3.74	2.76	1640	4.28				
CCN(CC)CCCn1cccc1/C=N/NC(=O)Nc1ccc(Oc2ccnc3[nH]ccc23)c(F)c1	2.95	2.14	1210	3.39				
O=C(N/N=C/c1cccn1CCCN1CCCCC1)Nc1ccc(Oc2ccnc3[nH]ccc23)c(F)c1	2.84	2.84	2850	4.84				
O=C(N/N=C/c1ccc(F)cc1)Nc1ccc(Oc2ccnc3[nH]ccc23)c(F)c1	2.33	3.88	680	0.8				
O=C(N/N=C/c1ccc(O)c(Br)c1)Nc1ccc(Oc2ccnc3[nH]ccc23)c(F)c1	28.6	1.36	9250	8.23				
O=C(N/N=C/c1cccn1CCCN1CCOCC1)Nc1ccc(Oc2ccnc3[nH]ccc23)cc1	14.7	1.69	2240		Not Active			
O=C(N/N=C/c1ccccc1)Nc1ccc(Oc2ccnc3[nH]ccc23)c(F)c1	7.94	0.64	2500	2.38				
O=C(N/N=C/c1ccc([N+](=O)[O-])cc1)Nc1ccc(Oc2ccnc3[nH]ccc23)c(F)c1	0.15	3.03	20	4				
O=C(N/N=C/c1cccn1CCCN1CCCC1)Nc1ccc(Oc2ccnc3[nH]ccc23)c(F)c1	3.58	3.5	2010	4.58				
O=C(N/N=C/c1ccc(F)cc1)Nc1ccc(Oc2ccnc3[nH]ccc23)cc1	7.49	3.43	1430	3.72				
O=C(N/N=C/c1ccc([N+](=O)[O-])cc1)Nc1ccc(Oc2ccnc3[nH]ccc23)cc1	28.1	4.62	2100	15.6				
O=C(N/N=C/c1cccc([N+](=O)[O-])c1)Nc1ccc(Oc2ccnc3[nH]ccc23)c(F)c1	5.14	5.18	3640		Not Active			
O=C(N/N=C/c1ccc(Br)cc1)Nc1ccc(Oc2ccnc3[nH]ccc23)cc1		1	640		Not Active	Not Active		
N#Cc1ccc(/C=N/NC(=O)Nc2ccc(Oc3ccnc4[nH]ccc34)c(F)c2)cc1	9.03	0.85	1360		Not Active			
O=C(N/N=C/c1ccc(O)cc1Br)Nc1ccc(Oc2ccnc3[nH]ccc23)cc1			5080		Not Active	Not Active		
CN(C)CCCn1cccc1/C=N/NC(=O)Nc1ccc(Oc2ccnc3[nH]ccc23)cc1	5.15	4.19	2660	9.14				
CN(C)CCn1cccc1/C=N/NC(=O)Nc1ccc(Oc2ccnc3[nH]ccc23)c(F)c1	1.6	8.98					Not Active	
COc1cc(/C=N/NC(=O)Nc2ccc(Oc3ccnc4[nH]ccc34)c(F)c2)cc(OC)c1OC			34100	21.9		Not Active		Not Active
O=C(N/N=C/c1cccc(Br)c1)Nc1ccc(Oc2ccnc3[nH]ccc23)c(F)c1	4.02	0.66	2220	0.049				
O=C(N/N=C/c1cc(Br)c(O)c(Br)c1)Nc1ccc(Oc2ccnc3[nH]ccc23)c(F)c1		6.52	16200		Not Active	Not Active		

Compound	IC50 (PC-3; [1]) [µM]	IC50 (HepG2; [2]) [µM]	IC50 (A549; [3]) [nM]	IC50 (MCF7; [4]) [µM]	IC50 (MCF7; mcf7)	IC50 (PC-3; pc-3)	IC50 (A549; a549)	IC50 (HepG2; hepg2)
O=C(N/N=C/c1cccc(Cl)c1Cl)Nc1ccc(Oc2ccnc3[nH]ccc23)cc1					Not Active	Not Active	Not Active	Not Active
O=C(N/N=C/c1cccc(Cl)c1Cl)Nc1ccc(Oc2ccnc3[nH]ccc23)c(F)c1					Not Active	Not Active	Not Active	Not Active
O=C(N/N=C/c1cccn1CCN1CCOCC1)Nc1ccc(Oc2ccnc3[nH]ccc23)cc1	1.65	9.94	3880					
COc1ccc(/C=N/NC(=O)Nc2ccc(Oc3ccnc4[nH]ccc34)c(F)c2)c(OC)c1OC	8.97	2.99	1450	0.134				
O=C(N/N=C/c1ccccc1)Nc1ccc(Oc2ccnc3[nH]ccc23)cc1	10.2	0.75	17200	1.51				
COc1ccc(/C=N/NC(=O)Nc2ccc(Oc3ccnc4[nH]ccc34)cc2)c(OC)c1OC	27.6	2.96	3340		Not Active			
O=C(N/N=C/c1ccc(Cl)c(Cl)c1)Nc1ccc(Oc2ccnc3[nH]ccc23)c(F)c1	14.1	3.7	2650	0.998				
O=C(N/N=C/c1ccc(O)cc1O)Nc1ccc(Oc2ccnc3[nH]ccc23)c(F)c1	13	4.55	5840	48				
O=C(N/N=C/c1ccc(O)cc1)Nc1ccc(Oc2ccnc3[nH]ccc23)cc1	4.92	32.2	1910	5.8				
O=C(N/N=C/c1cccn1CCN1CCOCC1)Nc1ccc(Oc2ccnc3[nH]ccc23)c(F)c1	2.45	11.9	3410					
COc1ccc(/C=N/NC(=O)Nc2ccc(Oc3ccnc4[nH]ccc34)c(F)c2)cc1	6.73	1.77	3980	5.75				
O=C(N/N=C/c1ccc(F)cc1Cl)Nc1ccc(Oc2ccnc3[nH]ccc23)c(F)c1	0.003	1.11	10	7.61				
CN1CCN(CCCn2cccc2/C=N/NC(=O)Nc2ccc(Oc3ccnc4[nH]ccc34)c(F)c2)CC1	2.19	2.74	2200	3.74				
O=C(N/N=C/c1ccc(O)cc1)Nc1ccc(Oc2ccnc3[nH]ccc23)c(F)c1	2.78	1.95	3760		Not Active			
CC(C)(C)c1cc(/C=N/NC(=O)Nc2ccc(Oc3ccnc4[nH]ccc34)c(F)c2)cc(C(C)(C)C)c1O	10.4	7.22	13600	0.84				
COc1ccc(/C=N/NC(=O)Nc2ccc(Oc3ccnc4[nH]ccc34)cc2)cc1		9.74	4300		Not Active	Not Active		
O=C(N/N=C/c1cccn1CCCN1CCCCC1)Nc1ccc(Oc2ccnc3[nH]ccc23)cc1	3.58	3.69	1560	4.69				
CCN(CC)CCn1cccc1/C=N/NC(=O)Nc1ccc(Oc2ccnc3[nH]ccc23)cc1	1.37	5.88	3570					
CN(C)CCn1cccc1/C=N/NC(=O)Nc1ccc(Oc2ccnc3[nH]ccc23)cc1	3.93						Not Active	Not Active
